The results in this text go back to ChEMBL document CHEMBL3351887, “'Click' assembly of glycoclusters and discovery of a trehalose analogue that retards Aβ40 aggregation and inhibits Aβ40-induced neurotoxicity” (Bioorg Med Chem Lett, 2014).

Molecules are shown by their SMILES.

In data set [1] the target is Amyloid-beta precursor protein (Homo sapiens) (UniProt P05067). In words: Inhibition of amyloid beta-40 aggregation (unknown origin) assessed as unordered at 900 uM after 72 hrs by CD spectra analysis (reference value: 82 to 85%). The arrangement: scale not given: the % may be the effect or the level left. In a few lines: (§1)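 Low-molecular-weight Aβ40 was prepared by dissolving the peptide in dilute aqueous NaOH (pH 10.5–12) and diluting in phosphate buffer (pH 7.4). It was sonicated for 60 s and ultracentrifuged at 80,000 rpm for 90 min at 4 °C, and the supernatant was used. Compound and Aβ40 were incubated quiescently at pH 7.4 and 37 °C at molar ratios 1:5, 1:1 and 5:1. Secondary-structure fractions were read from CD spectra after 72 h.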
Sequence of Amyloid-beta precursor protein (Homo sapiens) (P05067 whole entry): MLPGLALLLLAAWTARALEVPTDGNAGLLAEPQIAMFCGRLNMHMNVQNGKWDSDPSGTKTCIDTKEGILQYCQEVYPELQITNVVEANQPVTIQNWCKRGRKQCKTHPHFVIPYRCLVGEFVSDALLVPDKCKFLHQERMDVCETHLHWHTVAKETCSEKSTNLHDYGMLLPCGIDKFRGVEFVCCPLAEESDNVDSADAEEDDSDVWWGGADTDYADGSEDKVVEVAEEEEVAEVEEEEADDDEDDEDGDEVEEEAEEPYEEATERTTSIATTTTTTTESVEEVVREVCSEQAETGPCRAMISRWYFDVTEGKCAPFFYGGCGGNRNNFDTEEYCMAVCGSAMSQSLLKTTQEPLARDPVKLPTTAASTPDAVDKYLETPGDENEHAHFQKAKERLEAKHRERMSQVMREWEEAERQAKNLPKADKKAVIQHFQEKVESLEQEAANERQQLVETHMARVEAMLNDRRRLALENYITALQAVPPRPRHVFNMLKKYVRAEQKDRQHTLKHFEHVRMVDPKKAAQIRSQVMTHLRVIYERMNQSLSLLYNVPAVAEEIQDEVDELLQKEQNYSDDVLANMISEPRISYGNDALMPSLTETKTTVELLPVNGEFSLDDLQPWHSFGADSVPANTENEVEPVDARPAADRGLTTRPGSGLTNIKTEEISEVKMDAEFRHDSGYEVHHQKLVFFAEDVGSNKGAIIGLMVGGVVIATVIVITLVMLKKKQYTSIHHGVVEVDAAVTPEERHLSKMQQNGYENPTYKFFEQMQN

The target is the same in data set [2]. In words: Inhibition of amyloid beta-40 aggregation (unknown origin) assessed as beta-turns at 180 uM after 72 hrs by CD spectra analysis (reference value: 0%). The arrangement: scale not given: the % may be the effect or the level left. In a few lines:
as §1

The target is the same in data set [3]. In words: Inhibition of amyloid beta-40 aggregation (unknown origin) assessed as alpha-helix at 900 uM after 72 hrs by CD spectra analysis (reference value: 11 to 15%). The arrangement: scale not given: the % may be the effect or the level left. In a few lines:
as §1

Data set [4] shares this target. In words: Inhibition of amyloid beta-40 aggregation (unknown origin) assessed as beta-sheet at 180 uM after 72 hrs by CD spectra analysis (reference value: 2 to 3%). Further details: scale not given: the % may be the effect or the level left. In a few lines:
as §1

Data set [5] has the same target. In words: Inhibition of amyloid beta-40 aggregation (unknown origin) assessed as unordered at 36 uM after 72 hrs by CD spectra analysis (reference value: 82 to 85%). The arrangement: scale not given: the % may be the effect or the level left. In a few lines: as §1
For data set [6] the target is unchanged. The data set is described as follows: Inhibition of amyloid beta-40 aggregation (unknown origin) assessed as beta-sheet at 900 uM after 72 hrs by CD spectra analysis (reference value: 2 to 3%). Further details: scale not given: the % may be the effect or the level left. In a few lines:
as §1

Data set [7] is described as follows: Neuroprotective activity in C57BL/6 mouse primary cortical neurons assessed as reduction in amyloid beta-40-induced cell death at 600 uM pre-incubated with amyloid beta-40 for 6 hrs and measured after 48 hrs by trypan blue dye exclusion assay. The format is functional, Cerebral cortex neuron. The arrangement: scale not given: the % may be the effect or the level left.

The target in data set [8] is Amyloid-beta precursor protein (Homo sapiens) (UniProt P05067). In words: Inhibition of amyloid beta-40 aggregation (unknown origin) assessed as beta-turns at 900 uM after 72 hrs by CD spectra analysis (reference value: 0%). Further details: scale not given: the % may be the effect or the level left. In a few lines: as §1
The target is the same in data set [9]. The data set is described as follows: Inhibition of amyloid beta-40 aggregation (unknown origin) assessed as alpha-helix at 180 uM after 72 hrs by CD spectra analysis (reference value: 11 to 15%). The arrangement: scale not given: the % may be the effect or the level left. In a few lines: as §1
Data set [10] shares this target. The data set is described as follows: Inhibition of amyloid beta-40 aggregation (unknown origin) assessed as beta-turns at 36 uM after 72 hrs by CD spectra analysis (reference value: 0%). The arrangement: scale not given: the % may be the effect or the level left. Summed up:
as §1

Data set [11] has the same target. In words: Inhibition of amyloid beta-40 aggregation (unknown origin) assessed as beta-sheet at 36 uM after 72 hrs by CD spectra analysis (reference value: 2 to 3%). The arrangement: scale not given: the % may be the effect or the level left. In a few lines:
as §1

Data set [12] has the same target. The data set is described as follows: Inhibition of amyloid beta-40 aggregation (unknown origin) assessed as alpha-helix at 36 uM after 72 hrs by CD spectra analysis (reference value: 11 to 15%). Further details: scale not given: the % may be the effect or the level left. Summed up:
as §1

Data set [13] can be described thus: Neuroprotective activity in C57BL/6 mouse primary cortical neurons assessed as reduction in amyloid beta-40-induced cell death at 240 uM pre-incubated with amyloid beta-40 for 6 hrs and measured after 48 hrs by trypan blue dye exclusion assay. The format is functional, Cerebral cortex neuron. Further details: scale not given: the % may be the effect or the level left.

Data set [14] addresses Amyloid-beta precursor protein (Homo sapiens) (UniProt P05067). The data set is described as follows: Inhibition of amyloid beta-40 aggregation (unknown origin) assessed as unordered at 180 uM after 72 hrs by CD spectra analysis (reference value: 82 to 85%). The arrangement: scale not given: the % may be the effect or the level left. In a few lines:
as §1

The nature of data set [15]: Toxicity in C57BL/6 mouse primary cortical neurons assessed as reduction in cell viability at 240 to 600 uM after 48 hrs by trypan blue dye exclusion assay. The format is cell-based. Conditions: cerebral cortex neuron.
Data set [16] addresses Amyloid-beta precursor protein (Homo sapiens) (UniProt P05067). In words: Inhibition of amyloid beta-40 aggregation (unknown origin) assessed as fibril width at 1800 uM for 7 days at pH 7.4 by transmission electron microscopy (reference value: 12.3 +/- 1.2 nanometer).
Data set [17] shares this target. The data set is described as follows: Inhibition of amyloid beta-40 aggregation (unknown origin) assessed as extension of lag phase of Abeta40 aggregation at 100 uM by ThT fluorescence assay. The arrangement: scale not given: the % may be the effect or the level left. In a few lines: (§2)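 Monomer-rich Aβ40 (35 µM, supernatant after NaOH dissolution, sonication and ultracentrifugation) was incubated with 10 nM–100 µM compound in 20 mM phosphate buffer pH 7.4 (I 0.15 M), with 20 µM ThT and 0.007% NaN3, quiescent at 37 °C. Fluorescence (ex 440, em 480 nm) was read every 5 min. Lag time came from an empirical sigmoidal nonlinear-regression fit; mean ± SE of four independent experiments.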

Data set [18] shares this target. The data set is described as follows: Inhibition of amyloid beta-40 aggregation (unknown origin) assessed as extension of lag phase of Abeta40 aggregation by ThT fluorescence assay. In a few lines: as §2

Regarding `OC[C@H]1O[C@H](O[C@H]2O[C@H](CO)[C@@H](O)[C@H](O)[C@H]2O)[C@H](O)[C@@H](O)[C@@H]1O` [TREHALOSE], the Activity in data set [1] is 17%; in data set [2], 33%; in [3], 18%; in data set [4], 36%; in data set [5], 15%; in [6] it was 36%. Also, the Activity in [7] amounted to 55%; in [8], 29%; in data set [9], 26%; in data set [10] it was 30%; in data set [11] it was 36%; in data set [12] it was 19%. The Activity in data set [13] is 39%; in [14], 5%; in [15] it was “Non-toxic”; in data set [16] it was 11.8 nm.

For `OC[C@H]1O[C@@H](O[C@H]2[C@H](O)[C@@H](O)[C@H](n3cc(COCC(COCc4cn([C@@H]5O[C@H](CO)[C@@H](O[C@@H]6O[C@H](CO)[C@H](O)[C@H](O)[C@H]6O)[C@H](O)[C@H]5O)nn4)(COCc4cn([C@@H]5O[C@H](CO)[C@@H](O[C@@H]6O[C@H](CO)[C@H](O)[C@H](O)[C@H]6O)[C@H](O)[C@H]5O)nn4)COCC(COCc4cn([C@@H]5O[C@H](CO)[C@@H](O[C@@H]6O[C@H](CO)[C@H](O)[C@H](O)[C@H]6O)[C@H](O)[C@H]5O)nn4)(COCc4cn([C@@H]5O[C@H](CO)[C@@H](O[C@@H]6O[C@H](CO)[C@H](O)[C@H](O)[C@H]6O)[C@H](O)[C@H]5O)nn4)COCc4cn([C@@H]5O[C@H](CO)[C@@H](O[C@@H]6O[C@H](CO)[C@H](O)[C@H](O)[C@H]6O)[C@H](O)[C@H]5O)nn4)nn3)O[C@@H]2CO)[C@H](O)[C@@H](O)[C@H]1O`, the Activity in data set [17] was 28%. The inhibition entry in [18] is “Dose-dependent effect”.

As for `OC[C@H]1O[C@@H](n2cc(COCC(COCc3cn([C@@H]4O[C@H](CO)[C@H](O)[C@H](O)[C@H]4O)nn3)(COCc3cn([C@@H]4O[C@H](CO)[C@H](O)[C@H](O)[C@H]4O)nn3)COCC(COCc3cn([C@@H]4O[C@H](CO)[C@H](O)[C@H](O)[C@H]4O)nn3)(COCc3cn([C@@H]4O[C@H](CO)[C@H](O)[C@H](O)[C@H]4O)nn3)COCc3cn([C@@H]4O[C@H](CO)[C@H](O)[C@H](O)[C@H]4O)nn3)nn2)[C@H](O)[C@@H](O)[C@H]1O`, in [17], the Activity turned out to be 28%. Moreover, in data set [18], the inhibition entry was “Dose-dependent effect”.
